What is called IC50 is the point on the concentration scale where inhibition reaches its midpoint. What is called EC50 is the concentration that produces a half-maximal response.

A value given as a limit tells only on which side of the number the result lay.

The text below walks through data of ChEMBL document CHEMBL3580561, “Mitigation of Acetylcholine Esterase Activity in the 1,7-Diazacarbazole Series of Inhibitors of Checkpoint Kinase 1” (J Med Chem, 2015).

Assay [1] deals with T1, Serine/threonine-protein kinase Chk1 (Homo sapiens, UniProt O14757).
T1 sequence (O14757 whole entry): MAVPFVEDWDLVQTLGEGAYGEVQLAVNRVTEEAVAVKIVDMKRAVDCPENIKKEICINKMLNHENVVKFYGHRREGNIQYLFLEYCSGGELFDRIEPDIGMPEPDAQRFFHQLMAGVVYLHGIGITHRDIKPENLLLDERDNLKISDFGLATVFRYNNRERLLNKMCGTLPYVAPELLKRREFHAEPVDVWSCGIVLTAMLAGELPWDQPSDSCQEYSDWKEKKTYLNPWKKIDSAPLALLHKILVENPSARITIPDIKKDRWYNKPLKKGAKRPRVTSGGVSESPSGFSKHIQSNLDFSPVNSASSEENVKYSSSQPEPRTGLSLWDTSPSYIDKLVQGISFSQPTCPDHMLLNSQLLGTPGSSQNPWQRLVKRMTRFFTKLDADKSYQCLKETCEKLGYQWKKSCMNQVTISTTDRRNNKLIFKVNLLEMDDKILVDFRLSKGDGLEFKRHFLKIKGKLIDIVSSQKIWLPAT
As to the kind of experiment: Inhibition of human recombinant Chk1 using biotinylated AKT substrate after 30 mins by Alphascreen biochemical assay.

For assay [2], the target named is T1, Serine/threonine-protein kinase Chk1. As to the kind of experiment: Inhibition of CHK1 in human HT29 cells assessed as phosphorylation of histone H3 after 24 hrs by checkpoint abrogation cellular assay. It counts as cell-based, HT-29.
The target in the next assay is Acetylcholinesterase (Homo sapiens, UniProt P22303). In words: Inhibition of human acetylcholine esterase by horseradish peroxidase-coupled fluorescence assay. In outline:
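Human AChE at 0.006 U/ml, with 0.25 μM acetylcholine chloride, 0.06 U/ml choline oxidase, 0.05 U/ml horseradish peroxidase and 200 μM Amplex Red, in proprietary buffer with test compound. Incubated 30 min at 25 °C. Fluorescence read.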

Sequence of Acetylcholinesterase (P22303 whole entry): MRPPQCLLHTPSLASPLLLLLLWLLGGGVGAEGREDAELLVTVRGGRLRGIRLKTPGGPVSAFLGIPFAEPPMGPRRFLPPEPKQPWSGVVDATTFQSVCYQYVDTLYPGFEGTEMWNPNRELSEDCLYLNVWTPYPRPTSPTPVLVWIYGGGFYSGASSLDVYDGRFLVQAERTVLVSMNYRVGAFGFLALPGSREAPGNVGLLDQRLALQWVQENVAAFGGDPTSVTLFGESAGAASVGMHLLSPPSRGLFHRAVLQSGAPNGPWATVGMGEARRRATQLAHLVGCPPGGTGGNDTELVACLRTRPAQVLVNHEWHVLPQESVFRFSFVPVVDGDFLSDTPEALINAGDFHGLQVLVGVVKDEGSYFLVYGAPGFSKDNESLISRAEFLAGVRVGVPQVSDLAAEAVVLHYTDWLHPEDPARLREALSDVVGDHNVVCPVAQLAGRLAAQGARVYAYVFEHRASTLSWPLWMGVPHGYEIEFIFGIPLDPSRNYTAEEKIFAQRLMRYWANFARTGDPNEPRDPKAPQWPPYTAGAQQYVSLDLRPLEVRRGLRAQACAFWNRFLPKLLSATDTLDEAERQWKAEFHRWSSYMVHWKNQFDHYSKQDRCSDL

With `N#Cc1cc2c(cn1)[nH]c1ncc(-c3cccs3)cc12`, the IC50 in assay [1] worked out at 20.2 nM. Also, the EC50 in assay [2] is 478 nM.

In the case of `c1ncc(-c2cc3c(cn2)[nH]c2ncc(-c4ccc(CN5CCCCC5)cc4)cc23)s1`, the IC50 amounted to 1.3 nM in assay [1] and 496 nM against Acetylcholinesterase. Moreover, the EC50 in assay [2] was determined as 62.7 nM.

For the molecule `c1cncc(-c2cc3c(cn2)[nH]c2ncc(-c4ccc(CN5CCCCC5)cc4)cc23)c1`, the values for the IC50 (in assay [1]; on Acetylcholinesterase) were 0.95 nM and 493 nM, respectively. For the same molecule, the EC50 in assay [2] worked out at 75.1 nM.

On to `N#Cc1cc2c(cn1)[nH]c1ncc(-c3ccc(CN4CCC[C@@H](O)C4)cc3)cc12`, for which the concentration for half-maximal inhibition (IC50) in assay [1] came out at 1.9 nM; at Acetylcholinesterase, 708 nM. Besides, the EC50 in assay [2] was found to be 118 nM.

Regarding `N#Cc1cc2c(cn1)[nH]c1ncc(-c3ccc(CN4CCOCC4)cc3)cc12`, the figures for the IC50 (in assay [1]; at Acetylcholinesterase) were 13.9 nM and 13300 nM, respectively. For the same molecule, the EC50 in assay [2] was determined as 216 nM.

As for `C[C@@H]1CCC[C@H](C)N1Cc1ccc(-c2cnc3[nH]c4cnc(C#N)cc4c3c2)cc1`, the figures for the IC50 (in assay [1]; against Acetylcholinesterase) were 2.1 nM and 135 nM, respectively. Moreover, in assay [2], the EC50 amounted to 99.1 nM.

As to `N#Cc1cc2c(cn1)[nH]c1ncc(-c3cccnc3)cc12`, the IC50 in assay [1] was found to be 76.5 nM. Besides, the 50% effective concentration (EC50) in assay [2] is above 5000 nM.

With `CCNc1cnc2[nH]c3cnc(C#N)cc3c2c1`, the IC50 in assay [1] stood at 56.6 nM. Further, the EC50 in assay [2] is 1790 nM.

As for `OCc1cc2c(cn1)[nH]c1ncc(-c3ccc(CN4CCCCC4)cc3)cc12`, in assay [1], the IC50 came to 18.3 nM. In assay [2], the EC50 worked out at 447 nM.

For the molecule `N#Cc1cc2c(cn1)[nH]c1ncc(-c3ccccc3O)cc12`, the IC50 in assay [1] was found to be 41.7 nM. In addition, the EC50 in assay [2] was above 5000 nM.

Take `NC(=O)c1cc2c(cn1)[nH]c1ncc(-c3ccc(CN4CCCCC4)cc3)cc12`: the IC50 in assay [1] stood at 4.3 nM; at Acetylcholinesterase, 217 nM. Moreover, the EC50 in assay [2] worked out at 292 nM.

Regarding `N#Cc1cc2c(cn1)[nH]c1ncc(-c3ccc(CN4CCC(F)CC4)cc3)cc12`, the IC50 came to 5 nM in assay [1] and 890 nM against Acetylcholinesterase. In assay [2], the EC50 was 95.8 nM.

For `CCNC(=O)c1cc2c(cn1)[nH]c1ncc(-c3ccc(CN4CCCCC4)cc3)cc12`, the IC50 in assay [1] is 102 nM. Further, the EC50 in assay [2] was 2230 nM.

As to `N#Cc1cc2c(cn1)[nH]c1ncc(-c3ccncc3)cc12`, the IC50 in assay [1] came to 42.7 nM. Further, the EC50 in assay [2] is above 5000 nM.

As to `N#Cc1cc2c(cn1)[nH]c1ncc(Br)cc12`, in assay [1], the IC50 was found to be 140 nM.

`CC(=O)Nc1cccc(-c2cnc3[nH]c4cnc(C#N)cc4c3c2)c1`: the IC50 in assay [1] came to 13.5 nM. In assay [2], the EC50 amounted to 425 nM.

For the molecule `N#Cc1cc2c(cn1)[nH]c1ncc(-c3nc(CN4CCCCC4)cs3)cc12`, the IC50 came out at 13.6 nM in assay [1] and 18 nM on Acetylcholinesterase. Further, the EC50 in assay [2] was determined as 658 nM.

Consider `CN1CCN(c2ccc(-c3cnc4[nH]c5cnc(C#N)cc5c4c3)cc2)CC1`, for which, at Acetylcholinesterase, the IC50 was 18 nM.

Turning to `Cn1ccc(-c2cnc3[nH]c4cnc(C#N)cc4c3c2)n1`, the IC50 in assay [1] turned out to be 33.8 nM. The EC50 in assay [2] turned out to be 2500 nM.

For the molecule `CCN1CCc2sc(-c3cnc4[nH]c5cnc(C#N)cc5c4c3)cc2C1`, the IC50 in assay [1] is 0.78 nM; on Acetylcholinesterase, 259 nM. The EC50 in assay [2] is 50.9 nM.

Regarding `c1ncc(-c2cc3c(cn2)[nH]c2ncc(-c4ccc(CN5CCCCC5)cc4)cc23)o1`, the values for the IC50 (in assay [1]; at Acetylcholinesterase) were 0.46 nM and 323 nM, respectively. In assay [2], the EC50 was 23.9 nM.

`c1cnc(-c2cc3c(cn2)[nH]c2ncc(-c4ccc(CN5CCCCC5)cc4)cc23)cn1`: the IC50 in assay [1] stood at 2.3 nM; against Acetylcholinesterase it was 1210 nM. In addition, in assay [2], the EC50 amounted to 168 nM.

For the molecule `Cn1cc(-c2cc3c(cn2)[nH]c2ncc(-c4ccc(CN5CCCCC5)cc4)cc23)cn1`, the IC50 in assay [1] amounted to 0.31 nM; on Acetylcholinesterase, 874 nM. The EC50 in assay [2] stood at 9 nM.

On to `Oc1cc2c(cn1)[nH]c1ncc(-c3ccc(CN4CCCCC4)cc3)cc12`, for which the IC50 in assay [1] came to 863 nM.

For the molecule `N#Cc1cc2c(cn1)[nH]c1ncc(-c3ccc(CO)cc3)cc12`, in assay [1], the IC50 stood at 11.4 nM. In addition, the EC50 in assay [2] is 938 nM.

Take `COc1cc2c(cn1)[nH]c1ncc(-c3ccc(CN4CCCCC4)cc3)cc12`: the half-maximal inhibitory concentration (IC50) in assay [1] is 19.8 nM. Further, the EC50 in assay [2] was found to be 986 nM.

With `c1ncc(-c2cc3c(cn2)[nH]c2ncc(-c4ccc(CN5CCCCC5)cc4)cc23)cn1`, the figures for the IC50 (in assay [1]; on Acetylcholinesterase) were 5.1 nM and 266 nM, respectively. The EC50 in assay [2] amounted to 163 nM.

For the molecule `c1cc(-c2cc3c(cn2)[nH]c2ncc(-c4ccc(CN5CCCCC5)cc4)cc23)ccn1`, the IC50 was 9.1 nM in assay [1] and 777 nM at Acetylcholinesterase. In addition, in assay [2], the half-maximal effective concentration (EC50) turned out to be 1570 nM.

For the molecule `N#Cc1cc2c(cn1)[nH]c1ncc(-c3ccc(CN4CCC(C#N)CC4)cc3)cc12`, the values for the IC50 (in assay [1]; against Acetylcholinesterase) were 11.6 nM and 2690 nM, respectively. Besides, in assay [2], the half-maximal effective concentration (EC50) was determined as 339 nM.

Take `c1nnc(-c2cc3c(cn2)[nH]c2ncc(-c4ccc(CN5CCCCC5)cc4)cc23)o1`: the IC50 was 0.95 nM in assay [1] and 450 nM against Acetylcholinesterase. For the same molecule, the EC50 in assay [2] is 103 nM.

As for `N#Cc1cc2c(cn1)[nH]c1ncc(O)cc12`, in assay [1], the IC50 worked out at 38.1 nM. In addition, the EC50 in assay [2] is above 5000 nM.

Turning to `N#Cc1cc2c(cn1)[nH]c1ncc(-c3cccc(CO)c3)cc12`, the IC50 in assay [1] is 27.1 nM. Besides, the EC50 in assay [2] was above 5000 nM.

On to `C[C@@H]1C[C@H](C)CN(Cc2ccc(-c3cnc4[nH]c5cnc(C#N)cc5c4c3)cc2)C1`, for which the figures for the IC50 (in assay [1]; on Acetylcholinesterase) were 4.2 nM and 4100 nM, respectively. Also, the EC50 in assay [2] is 209 nM.

Consider `c1cc(-c2cnc3[nH]c4cnc(-c5cnoc5)cc4c3c2)ccc1CN1CCCCC1`, for which the values for the 50% inhibitory concentration (IC50) (in assay [1]; at Acetylcholinesterase) were 1.1 nM and 659 nM, respectively. For the same molecule, in assay [2], the EC50 came out at 145 nM.

With `CC1(C)CCCN(Cc2ccc(-c3cnc4[nH]c5cnc(C#N)cc5c4c3)cc2)C1`, the concentration for half-maximal inhibition (IC50) in assay [1] came out at 9.4 nM; against Acetylcholinesterase it was 3330 nM. The EC50 in assay [2] worked out at 128 nM.

As to `N#Cc1cc2c(cn1)[nH]c1ncc(-c3ccoc3)cc12`, the IC50 in assay [1] turned out to be 16.6 nM. Further, the concentration for a half-maximal effect (EC50) in assay [2] came out at 180 nM.

As to `CC(C)(c1ccc(-c2cnc3[nH]c4cnc(C#N)cc4c3c2)cc1)N1CCCCC1`, the results for the IC50 (in assay [1]; against Acetylcholinesterase) were 10.2 nM and 507 nM, respectively. Further, the EC50 in assay [2] came out at 228 nM.

`CC1(C)CCN(Cc2ccc(-c3cnc4[nH]c5cnc(C#N)cc5c4c3)cc2)CC1`: the values for the IC50 (in assay [1]; against Acetylcholinesterase) were 4.4 nM and 11 nM, respectively. Also, the EC50 in assay [2] is 172 nM.

Regarding `N#Cc1cc2c(cn1)[nH]c1ncc(-c3ccc(CN4CCC(O)CC4)cc3)cc12`, the concentration for half-maximal inhibition (IC50) came to 1.8 nM in assay [1] and 378 nM against Acetylcholinesterase. Further, the EC50 in assay [2] was 144 nM.

For `N#Cc1cc2c(cn1)[nH]c1ncc(-c3ccc(CN4CCCCC4)nc3)cc12`, the IC50 in assay [1] was found to be 5.3 nM; at Acetylcholinesterase it was 187 nM. In assay [2], the half-maximal effective concentration (EC50) turned out to be 540 nM.

As for `N#Cc1cc2c(cn1)[nH]c1ncc(-c3ccccn3)cc12`, in assay [1], the IC50 was 127 nM. For the same molecule, the EC50 in assay [2] is above 5000 nM.

In the case of `N#Cc1cc2c(cn1)[nH]c1ncccc12`, in assay [1], the IC50 is 414 nM.

As for `N#Cc1cc2c(cn1)[nH]c1ncc(-c3ccc(N4CCOCC4)cc3)cc12`, the IC50 in assay [1] was determined as 78.7 nM. Also, the EC50 in assay [2] worked out at 219 nM.

In the case of `c1cc2c(cn1)[nH]c1ncc(-c3ccc(CN4CCCCC4)cc3)cc12`, in assay [1], the 50% inhibitory concentration (IC50) came out at 18.6 nM. In addition, in assay [2], the EC50 was 1920 nM.

Regarding `N#Cc1cc2c(cn1)[nH]c1ncc(-c3ncc[nH]3)cc12`, the IC50 in assay [1] turned out to be 14.7 nM. Moreover, the EC50 in assay [2] is above 5000 nM.
